An excerpt weighted towards active compounds, which were near 1.6% of everything screened.
TLR4 MyD88 comp – blocks binding of human TLR4 to MyD88. O00206+Q99836. HeLa CL3-4 TLR4/MyD88 BLA complementation, FRET ratio. inhibition, % at 8.4 µM. hit rate 0.18% among 200,000. AID 861; in the data active = inhibition above about 25%;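 note: 0% = vehicle and 100% = reference inhibitor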
ABHD5-PLIN5 inh – inhibitors of human ABHD5-perilipin-5 interaction; Q00G26+Q8WTS1; Split G. princeps luciferase complementation, luminescence, 4 h; inhibition, % at 4 µM; hit rate 0.78% among 360,000;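 active = inhibition above the mean inhibition across every tested compound plus 3 SD, cut at about 22% in these data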;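 note: 0% = DMSO only wells and the 100% control is not disclosed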
NOD2 RIPK2 PPI – blocks binding of human NOD2 to RIPK2 | CHO BLA complementation NOD2-RIPK2, CCF4 ratio | O43353 | hit rate 0.38% among 360,000 | inhibition, % at 4.98 µM; in the data active = inhibition above about 21%;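 note: 0% = vehicle only and 100% = reference blocker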
Beta2AR agonist – human beta-2 adrenergic receptor agonism by FAP. Am2.2-beta2AR cells, FAP receptor internalization, flow cytometry. response, % (concentration not given with the values). hit rate 0.43% among 340,000. P07550;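 active = response above a set limit, near 3 SD of response in nonfluorescent compounds, cut at about 42% in these data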
Dynein transport – dynein cargo transport inhibition | 3617.4 mouse cells, GR-EGFP nuclear translocation imaging; test concentration mostly 20 µM; stimulated with dexamethasone, 1 µM; hits give low values | z-score, hits read low | hit rate 0.47% among 220,000;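 active = plate z-score of nuclear minus cytoplasmic receptor signal below a set negative limit, without overly bright fluorescence or cell loss, cut at about -3.5 in these data, passing the limit was not always enough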;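 note: z-score of nuclear minus cytoplasmic ring GR-EGFP intensity difference per well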
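Also added: dexamethasone, 1.0 µM final. Medium: tet-free, stripped-serum medium. Detection: fixed, Hoechst-stained cells imaged at 10x for EGFP. Read-out: nuclear-to-cytoplasmic GR-EGFP distribution per well. Times: induction 48 h, compound 1 h, agonist 30 min.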
TLR9-MyD88 block – blocks human TLR9 binding to MyD88; Q9NR96+Q99836; AID 504734; inhibition, % at 4.98 µM; CHO BLA complementation TLR9-MyD88, CCF4 FRET ratio; hit rate 0.21% among 340,000;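 active = inhibition above the mean over all tested compounds plus 3 SD, cut at about 21% in these data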;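 note: 0% = DMSO only wells and 100% = clavulanate BLA inhibitor control wells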
B2AR ag CP1 – agonists of human beta-2 adrenergic receptor; shares compounds with Beta2AR agonist; Am2.2-beta2AR cells, FAP surface receptor, flow cytometry; hits give low values; percent response (surface receptor), % at 10 µM; hit rate 25% among 1,100;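 active = surface receptor percent response at or below 58%, roughly 3 SD from nonfluorescent compounds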
FAP fluor counter – flagged in Am2.2 fluorescence counterscreen for beta-2AR agonists; shares compounds with Beta2AR agonist; Am2.2 cells, FAP fluorogen flow cytometry; hits give low values; calls only at 10 µM; AID 588765; 1,100 tested, under 10 active;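 active = percent response below a set limit in fluorescence channel 1 and below 50% in channel 8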
The depositor's hits bear a star; i = inactive; / = no result shown; ! = not confirmed by another sample.

SMILES | TLR4 MyD88 comp | ABHD5-PLIN5 inh | NOD2 RIPK2 PPI | Beta2AR agonist | Dynein transport | TLR9-MyD88 block | B2AR ag CP1 | FAP fluor counter
CCc1cccc(NC(=O)CCc2c(C)nn(-c3ccc(N4CCOCC4)nn3)c2C)c1 | / | -10 | 5 | -17 | / | 4 | / | /
Cc1ccc(-c2nc(NC(=O)c3cc(C(C)(C)C)nn3C)sc2C)cc1Cl | / | -8 | -3 | 10 | -0.18 | 0 | 97 | i
CC(C)c1nnc(NC(=O)CS(=O)(=O)Cc2ccccc2)s1 | -1 | -6 | 4 | 4 | 0.54 | 3 | / | /
CCOC(=O)C1=C(N)n2c(s/c(=C/c3ccco3)c2=O)=C(C(=O)OC)C1c1ccco1 (configuration not stated) | -10 | 9 | 15 | -8 | -0.57 | 2 | / | /
CCCCCCn1c(=O)n2n(c1=O)C[C@]1(OC(=O)NCc3ccccc3)CN(S(=O)(=O)c3ccc(C)cc3)C[C@]1(O)C2 | / | -14 | -7 | / | / | -14 | / | /
COc1ccc(/C=C2\CCCCC2=O)cc1 | / | -8 | 1 | -2 | / | -6 | / | /
CC(C)c1ccc(C(=O)NCCCN2CCN(CCCNC(=O)c3ccc(C(C)C)cc3)CC2)cc1 | -4 | 13 | 7 | 46* | 1.1 | -3 | 89 | i
O=C(C=Cc1ccc2c(c1)OCO2)c1ccccc1 | / | 18 | -9 | 10 | / | 8 | / | /
CN(C)C(CNC(=O)c1ccc(NC(=O)CC#N)cc1)c1ccccc1 (configuration not stated) | -2 | 6 | -9 | 47* | -0.18 | 4 | 97 | i
O=C(CNC(=O)N1CC(=O)Nc2ccccc21)Nc1ccccc1F | / | -1 | -6 | 42* | / | -8 | 107 | i
Cc1ccc(Cn2ccc(NC(=O)c3cc4nc(-c5ccco5)cc(C(F)(F)F)n4n3)n2)cc1 | -15 | 6 | -11 | 112* | 1.1 | -9 | 7.1* | i
COc1ccc(OCC(=O)Nc2ccc3c(c2)nc(CCN2CCN(C)CC2)n3C)cc1 | / | 3 | 5 | 52* | / | -10 | 107 | i
Cc1cccc(OCc2nnc(-c3ccc(F)cc3)o2)c1 | / | -11 | 5 | 7 | / | 5 | 97 | i
COc1ccc(-c2cc(C(F)(F)F)nc(S(=O)(=O)CCC(=O)N3CCOCC3)n2)cc1 | 10 | 7 | 6 | 25 | -3.4 | -6 | 89 | i
CC(=O)Nc1cnc(-c2ccccc2O)cn1 | / | 1 | -4 | / | / | / | / | /
COc1ccccc1C(CCNCc1ccccc1)c1ccc(OC(C)C)cc1 (configuration not stated) | / | 2 | 3 | 25 | / | -5 | 111 | i
CSCCC(NC(=O)c1ccccc1Br)C(=O)NNC(=O)c1ccco1 (configuration not stated) | / | 13 | -21 | -4 | / | 2 | / | /
CN(C(=O)c1ccc(NC(=O)Cc2cccc(NC(=O)C3CCN(C(=O)C4CC4)CC3)c2)cc1)C1CC1 | / | 2 | 2 | -6 | / | -3 | 117 | i
CN1CCCC(CC2c3ccccc3Sc3ccccc32)C1 (configuration not stated) | / | 15 | -6 | 37 | / | -5 | 81 | i
O=C1NN(c2ccccc2)C(=O)/C1=C\c1cccc(OC(=O)c2cccs2)c1 | 1 | -11 | -10 | 19 | -3.3 | 2 | / | /
O=C(COc1ccc(S(=O)(=O)N2CCOCC2)cc1)Nc1ccccc1C(F)(F)F | -2 | 2 | -11 | -7 | -0.016 | 4 | 112 | i
NC(=O)CC(NC(=O)c1cccc(Br)c1)c1ccc(N2CCN(c3ccccn3)CC2)c([N+](=O)[O-])c1 (configuration not stated) | / | -9 | -1 | 97* | / | 2 | 14* | i
COc1ccc(CNCCC(c2ccccc2)c2ccc3c(c2)OCO3)cc1 (configuration not stated) | 3 | 18 | 2 | 21 | -0.45 | -4 | 82 | i
COc1ccc(C(C)=O)cc1Cn1c(C)c(C(=O)NCc2ccc3c(c2)OCO3)sc1=O | / | 5 | -9 | / | / | / | / | /
O=c1nc(-c2ccccc2)c2ccccc2[nH]1 | -6 | 0 | -13 | 60* | 0.033 | -17 | 113 | i
SMILES | TLR4 MyD88 comp | ABHD5-PLIN5 inh | NOD2 RIPK2 PPI | Beta2AR agonist | Dynein transport | TLR9-MyD88 block | B2AR ag CP1 | FAP fluor counter
O=C1c2ccccc2NC(c2ccc(-c3cccs3)o2)N1O (configuration not stated) | / | 20 | 10 | 10 | / | 5 | / | /
CN(C)c1ccc(-c2ccnc3c2CC(C)(C(=O)Nc2cccc(Oc4ccccc4)c2)O3)cc1 (configuration not stated) | / | 0 | -9 | / | / | / | / | /
C[C@H](NC(=O)c1ncn2c1C(=O)NC[C@@H]2C)C(=O)OC(C)(C)C | / | -2 | -4 | / | / | 0 | / | /
CN[C@H]1CC[C@@H](c2ccc(Cl)c(Cl)c2)c2ccccc21 | / | 11 | 2 | 50*! | / | -6 | 81 | i
CCn1c2ccccc2c2cc(CNCc3ccc(OC)cc3OC)ccc21 | -7 | 19 | 6 | 51* | -2.5 | 1 | 76 | i
COc1ccc(-c2nnc(COc3ccc(Br)cc3C)o2)cc1 | / | 1 | 0 | -4 | / | / | 107 | i
COC(=O)c1ccc(N2C(c3cc(OC)cc(OC)c3)=Cc3ccc(-c4cccnc4)cc3C2CC(=O)C2CC2)cc1 (configuration not stated) | / | 1 | -8 | / | / | / | / | /
CCOC(=O)c1cnc(-n2nc(C)cc2C)nc1NC | 6 | 2 | 5 | -8 | -0.59 | 1 | 105 | i
COc1ccc(Cl)cc1NS(=O)(=O)N1CCOCC1 | / | -2 | -10 | 50* | / | 2 | 119 | i
N#Cc1ccc(NC(=S)NC(=O)C2CC2)cc1 | / | -2 | -4 | / | / | 10 | / | /
CC1CCCN(c2ccc([N+](=O)[O-])cc2C(=O)c2ccccc2)C1 (configuration not stated) | -3 | 4 | -6 | 42* | -0.81 | 8 | 49* | i
Fc1ccc([C@@H]2CCNC[C@H]2COc2ccc3c(c2)OCO3)cc1 | / | 4 | -4 | 45*! | / | -5 | 94 | i
CC(C)(C(=O)O)c1ccc(C(O)CCCN2CCC(C(O)(c3ccccc3)c3ccccc3)CC2)cc1 (configuration not stated) | / | 4 | -12 | -3 | / | -3 | 82 | i
Cc1ccc(NC(=O)C2CCN(S(=O)(=O)c3ccc(C(C)(C)C)cc3)CC2)cc1S(=O)(=O)N1CCOCC1 | / | -18 | 0 | 3 | / | -3 | / | /
COc1ccc(CNC(=O)CCCCCNc2nc(=S)[nH]c3ccccc23)cc1 | -2 | -1 | -8 | 129* | -1.1 | 9 | 26* | i
CCOc1ccc(NC(=O)c2sc3nc(C)nc(N4CCOCC4)c3c2C)cc1 | / | 1 | -1 | 69* | / | -1 | 99 | i
CCC1(c2ccccc2)NC(=O)N(CC(=O)N(C)Cc2c(F)cccc2Cl)C1=O (configuration not stated) | / | 0 | 2 | 82* | / | 1 | 101 | i

From PubChem BioAssay
